This series can be described thus: Toxicity liver stage against HepG2, at 10uM. Format: cell-based. Set-up: test concentration 10 uM, cell line HepG2-A16-CD81EGFP. Particulars: human, HepG2-A16-CD81EGFP cells; read-out: INHIBITION
An outline of the steps: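 Uninfected HepG2-A16-CD81EGFP cells, 3 × 10^3 per well, 1536-well, plated on prespotted compound at 10 μM final, parasite-free screening media added to match infected plates; puromycin 10 μM positive, DMSO 0.5% negative; run in parallel with 48 h PbLuc assay at 37 °C, 5% CO2; viability by CellTiter-Glo luminescence, normalized to controls.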
On to `CN(C)CCCNCC1CCOC(C)(C)C1` (stereo unspecified), for which the cytotoxicity at 10 µM was -8.02%.

Turning to `CO[C@@H]1CN(c2ccccc2)S(=O)(=O)[C@@]12CCN(S(C)(=O)=O)C2`, the cytotoxicity at 10 µM came to 2.21%. Next, `O=C(c1ccccc1)N(CC1CC1)c1cccnc1`: 7.27%. On to `Cc1c(OCC(=O)NCc2ccccc2Cl)c(=O)ccn1C`, for which the cytotoxicity at 10 µM was -40.5%.

Take `CCOC(=O)Cc1csc(NC(=O)c2cc(=O)c(OC)c[nH]2)n1`: the cytotoxicity at 10 µM is -43.8%. With `COc1cn(CC(=O)N2CCN(c3ccc(F)cc3)CC2)c(C)cc1=O` the figure was 2.29%; with `COCCCNC(=O)C1CN(C(=O)c2cnccn2)C1`, 0.722%. With `CCC(C)N1CCc2c(C(=O)N3CCOCC3)n[nH]c2C1` (stereo unspecified) the figure was 1.88%. With `Cc1cnc(N2C(=O)CSC2c2ccc(N(C)C)cc2)s1` (stereo unspecified) the figure was 6.07%; with `Cc1nn2c(=O)/c(=C\c3cccs3)sc2nc1=O`, 7.19%; with `Clc1ccc(-n2nnnc2C2(NCc3ccco3)CCCCC2)cc1`, 15.7%. As to `Cc1ccn(CC(=O)Nc2cc(-c3ccncc3)[nH]n2)n1`, the cytotoxicity at 10 µM was -14.8%. Turning to `CNc1cnc(CC2COCCN(CCOc3ccccc3)C2)cn1` (stereo unspecified), the cytotoxicity at 10 µM was -0.257%. Next, `Cc1cc2cc(C(=O)N[C@@H]3CC[C@@H](N4CCNC(=O)C4)[C@@H]3O)ccc2o1`: -5%. With `CN(C)C(=O)CN1CCCCC1c1nc(N)ncc1-c1cccc(F)c1` (stereo unspecified) the figure was -3.68%; with `CN1CCC2(Cc3ccccc3CN(C(=O)CCN)C2)C1` (stereo unspecified), 0.17%; with `CCOc1nnc(CN(CC)CC(=O)NC(C)C)s1`, 3.88%.

For `Cc1nc(-c2ccccc2)sc1CNC(=O)c1ccc(=O)n(C)c1`, the cytotoxicity at 10 µM was -6.09%. With `O=C(Nc1cccnc1N1CCSCC1)c1ccc2c(c1)CCO2` the figure was -0.678%; with `O=S(=O)(CCCn1cncn1)Cc1ccc(F)cc1Cl`, 7.49%; with `CCOCCOC(C)C(=O)Nc1ccnn1-c1ccccc1C` (stereo unspecified), -0.308%. Next, `CCc1nc(NS(=O)(=O)c2cccc(F)c2C)no1`: 5.18%; `CN(C1CCCCC1)S(=O)(=O)N1CCN(Cc2ccco2)CC1`: -81.7%.

Take `c1ncn(Cc2ccc(CNCc3ccc4c(c3)OCCO4)cc2)n1`: the cytotoxicity at 10 µM is -1.66%. With `CCCSCC(=O)NCc1cccc(CN(C)CC)c1` the figure was -0.823%; with `COc1cccc(CNC(=O)C(C)N2CC(n3nc(C)cc3C)C2)c1` (stereo unspecified), 0.868%.

Consider `O=C(Nc1ccccc1)C1CCCN(C(=O)Cn2cncn2)C1` (stereo unspecified), for which the cytotoxicity at 10 µM came out at 16.3%.

Turning to `O=C(NCCCC(=O)N1Cc2ccccc2C1)NCc1nccs1`, the cytotoxicity at 10 µM is -1.37%. Next, `Cc1nc(CNC(C)c2cccc(S(=O)(=O)N(C)C)c2)no1` (stereo unspecified): 0.956%; `CCOc1cncc(N2CCN(c3ccccc3O)CC2)n1`: 25.7%; `CC(C)(C)c1cnc(CN2CCC(CO)CC2)o1`: -5.6%.

Consider `CN1CCN(C(=O)C2SCCc3sccc32)CC1` (stereo unspecified), for which the cytotoxicity at 10 µM was -12.6%. Turning to `CN(CCOc1cccc(CNS(C)(=O)=O)c1)C1CCOCC1`, the cytotoxicity at 10 µM came to 2.37%. Consider `CC(C)NC(=O)CCNC(=O)c1cc(Br)cn1C(C)C`, for which the cytotoxicity at 10 µM was 4.33%. With `NC(=O)c1ccc(N2CCCCC2)c(NC(=O)c2ccc(Br)cc2)c1` the figure was 11.1%; with `Fc1ccc(CN2CCOC(Cn3cncn3)C2)c2ncccc12` (stereo unspecified), 0.219%; with `Cc1cc(C)n(C2CN(CC(=O)N(C)Cc3ccco3)C2)n1`, -4.42%. Next, `CNc1cc(N2CCCC2CNCc2cccc(C(N)=O)c2)ncn1` (stereo unspecified): -7.72%; `Cc1nc(C)n(C2CCCN(C(=O)Cc3ccc4c(c3)CCC4)C2)n1` (stereo unspecified): -10.3%. For the compound `Clc1ccc(-c2cnc(CNC3CCc4ncnn4C3)o2)cc1` (stereo unspecified), the cytotoxicity at 10 µM was -4.36%. With `N#Cc1c(Cl)nsc1N1CCN(CC2CC2)CC1` the figure was 28.5%. Next, `Cc1cnn(CCNCc2c(C)nn(Cc3ccccc3)c2C)c1`: -3.46%. Next, `CN(Cc1ccc(F)cc1C#N)CC(F)(F)F`: 4.28%.

Turning to `CC(C)CN(CC(O)c1ccc(F)cc1)C(=O)c1cc[nH]n1` (stereo unspecified), the cytotoxicity at 10 µM is -5.71%. Next, `Cc1nc(C(C)C)sc1C(=O)NS(=O)(=O)c1ccc(C#N)cc1`: -6.94%. With `CC(C)n1nc(CN2CCCC2=O)c2c1CN(C(=O)c1ccco1)C2` the figure was 5.35%; with `COc1cccc(OC)c1-c1ccnc2cc(CC(=O)NC3CC3)nn12`, -2.67%. With `CCNc1nc(-c2cccnc2)c(-c2ccnc(N3CCOCC3)n2)s1` the figure was -10.1%; with `CCc1cc(N2CCCC(CC)(C(=O)O)C2)nc(N2CCOCC2)n1` (stereo unspecified), 0.701%; with `COc1cccc2ccc(CN3CCN(c4ncccn4)CC3)nc12`, -2.13%. Turning to `CCOc1cc(CNCc2nc(C)cc(=O)[nH]2)c(Cl)cc1OC(C)C`, the cytotoxicity at 10 µM was -7.83%. `COCCN1CCC(C(=O)N(C)Cc2c[nH]c3ccc(C)cc23)C1` (stereo unspecified): the cytotoxicity at 10 µM is -13.2%.

`CC(=O)Nc1ccc2nc(-c3nccn3CCCN(C)C)ccc2c1`: the cytotoxicity at 10 µM was -6.07%.

On to `CCc1ncc2c(n1)CN(C(=O)c1c(C)[nH]c(C(C)=O)c1C)C2`, for which the cytotoxicity at 10 µM is -45.9%. Next, `NC(=O)Cn1ccnc1C1CCCN(CCSc2ccccc2)C1` (stereo unspecified): -2.65%.

On to `COc1ccc(CN2CCC3(CC2)C(C(=O)O)CC(=O)N3C)cc1Cl` (stereo unspecified), for which the cytotoxicity at 10 µM is -5.66%. Consider `CCOc1ccc(CNCc2cccnc2N(C)C)cc1`, for which the cytotoxicity at 10 µM was -6.5%.

As for `COc1cccc(Cl)c1-c1cc(CN)ccc1F`, the cytotoxicity at 10 µM is -5.3%. As to `Cc1nn(C)c2nc(N(C)CCN(C)C3CCCC3)sc12`, the cytotoxicity at 10 µM stood at 3.55%. With `O=C1CC(NCc2ncc[nH]2)CN1CCc1cccc(Cl)c1` (stereo unspecified) the figure was -0.745%; with `Cc1c[nH]c(CN2CCCCC2CCc2cccc(O)c2)c(C)c1=O` (stereo unspecified), -14.6%; with `Cc1cc(C)n(Cc2cc(C(=O)N3CCCC3c3ccccn3)n[nH]2)n1` (stereo unspecified), 0.739%. Turning to `CCc1noc(CN(CC)C(=O)c2ccc3ncsc3c2)n1`, the cytotoxicity at 10 µM worked out at 12.2%. Next, `CC(C)[C@]1(O)CN(C(=O)CNC(N)=O)C[C@H]1C`: 5.69%; `Cc1nc2c(c(NCc3cnc4c(c3)CCC4)n1)CNC2`: -3.57%; `CCCN1CCN(Cc2cn(CCC(N)=O)c3ccccc23)CC1`: 4.7%. With `Fc1cccc(Cl)c1Cn1ncnc1CSCCN1CCCC1` the figure was -0.454%; with `O=C(NCCN1CCOC1=O)c1ccc2sccc2c1`, 12.9%; with `Cc1ccccc1N1CCCN(CC2(O)CCCNC2)CC1` (stereo unspecified), -6.1%. Next, `Cc1ccc(C)c(C(NC2CCCC2)c2cccnc2)c1` (stereo unspecified): 23.5%; `O=C(NCCc1ccncc1)C1CCN(Cc2ccco2)CC1`: 26.1%; `Cc1nccc(C(=O)N2CCCC(c3cc(C(F)(F)F)[nH]n3)C2)n1` (stereo unspecified): -4.59%. Turning to `O=C(c1nn(-c2ccccc2F)cc1O)N1CCC2(CC1)OCCO2`, the cytotoxicity at 10 µM was -3.24%. Next, `CC(C)c1noc(CCCC(=O)N2CCN(Cc3ccccn3)CC2)n1`: -1.79%; `CCNc1cc2c(nn1)CCN(C(=O)c1cc(C)no1)C2`: -14.5%.

On to `CCn1ncc2c1CCCC2NCc1cccc2c1OCCCO2` (stereo unspecified), for which the cytotoxicity at 10 µM is -13.4%.

In the case of `Cc1ccc(CNC(C)c2ccc(OCC(=O)NC3CC3)cc2)o1` (stereo unspecified), the cytotoxicity at 10 µM amounted to 2.07%. Next, `CC(NC(=O)NCCOc1ccc(Cl)cc1)c1nncn1C` (stereo unspecified): -8.47%; `CCc1cnc(CN(C(C)=O)C2CCN(CCc3cccs3)C2)o1` (stereo unspecified): -6.78%. Consider `CC(C)c1ncc2c(n1)CN(Cc1nc(Cc3ccccc3)no1)CC2`, for which the cytotoxicity at 10 µM was -14.6%. Next, `Cc1ccc(C)c(NC(=O)N(C)Cc2cnn(C)c2)c1`: -3.02%. For `c1csc(-c2noc(CCCN3CCCC3Cn3cccn3)n2)c1` (stereo unspecified), the cytotoxicity at 10 µM is -7.47%.

Turning to `COCCNC(=O)Nc1ccc(F)c(C(N)=O)c1`, the cytotoxicity at 10 µM is -6.46%.

`CC(=O)N1[C@@H](C(=O)NCC2CC2)C[C@@H]2CN(Cc3nccs3)C[C@@H]21`: the cytotoxicity at 10 µM was 1.7%. With `Cn1cccc1CN1CCC2(CC1)CCN(C(=O)c1cnccn1)CC2` the figure was -147%; with `O=C(NCCc1cccs1)[C@H]1CO[C@H]2CCNC[C@H]2C1`, 2.11%. `COc1ccc(CN2CC[C@H]3[C@H]2CCN3C(=O)c2cnn(C)c2)cc1`: the cytotoxicity at 10 µM is 7.9%.

Consider `O=C1N(Cc2ccncc2)CCC12CCCN(c1ncc(F)cn1)C2` (stereo unspecified), for which the cytotoxicity at 10 µM is -7.38%. With `Cn1ccnc1CN1C[C@@H]2[C@@H](C1)OCC(=O)N2CC1CCCC1` the figure was -4.48%; with `Cc1nc(CN2C[C@@H]3CN(C(=O)c4cccn4C)C[C@@H]3C2=O)cs1`, 1.88%; with `CC1CCN(C(=O)[C@H]2CC[C@@H]3[C@@H](CCN3Cc3nccs3)O2)CC1`, 4.62%. With `Cc1ccc(N2CCC3(CN(CCO)CCC3(F)F)C2)nn1` (stereo unspecified) the figure was 7.28%. Next, `CC1N(c2cnn(C)c2)C(=O)COC12CCN(c1ccccn1)CC2` (stereo unspecified): -5.31%. For the compound `Cn1cc(CN2C[C@@H]3COC[C@@H](C(=O)N4CCCCO4)[C@@H]3C2)cn1`, the cytotoxicity at 10 µM was -1.57%.

Turning to `COCCN1C[C@@H]2[C@@H](OC)CCN(C(=O)Cc3ccsc3)[C@@H]2C1`, the cytotoxicity at 10 µM amounted to 7.68%. In the case of `Cc1ccccc1CC(=O)N1C[C@@H]2CC[C@H]1CN(Cc1cccnc1)C2`, the cytotoxicity at 10 µM is -2.36%.
